Key:
HL-60 = assay: In Vitro cytotoxicity against human cancer cell line, HL-60; assay type: functional
In short: (§1)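 MTT cytotoxicity assay across a panel of nine human cancer cell lines, run in the institutional Pharmacology and Analytic Core Laboratory by a previously described protocol. Cisplatin and a diamide were included as reference controls. Activity above 20 μM/mL was regarded as not significant.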

MCF7 = assay: In Vitro cytotoxicity against human cancer cell line, MCF-7; assay type: functional; in short: as §1
[1] = (§2) In Vitro cytotoxicity against human cancer cell line, MDA-213; assay type: functional, Cancer cell lines; in short: as §1
[2] = (§3) In Vitro cytotoxicity against human cancer cell line, BRO; assay type: functional, Cancer cell lines; in short: as §1
OVCAR = assay: In Vitro cytotoxicity against human cancer cell line, OVCAR; assay type: functional; in short: as §1
PC-3 = assay: In Vitro cytotoxicity against human cancer cell line, PC-3; assay type: functional; in short: as §1
[3] = (§4) In Vitro cytotoxicity against human cancer cell line, SKOV; assay type: functional, Cancer cell lines; in short: as §1
HT-29 = assay: In Vitro cytotoxicity against human cancer cell line, HT-29; assay type: functional; in short: as §1
K562 = assay: In Vitro cytotoxicity against human cancer cell line, K-562; assay type: functional; in short: as §1
Cancer cell lines [4] = assay: as §2; assay type: functional; in short: as §1
Cancer cell lines [5] = assay: as §3; assay type: functional; in short: as §1
Cancer cell lines [6] = assay: as §4; assay type: functional; in short: as §1

Row | Molecule | Cytotoxicity (HL-60) [µM] | Cytotoxicity (MCF7) [µM] | Cytotoxicity [1] [µM] | Cytotoxicity [2] [µM] | Cytotoxicity (OVCAR) [µM] | Cytotoxicity (PC-3) [µM] | Cytotoxicity [3] [µM] | Cytotoxicity (HT-29) [µM] | Cytotoxicity (K562) [µM] | Cytotoxicity (Cancer cell lines [4]) [µM] | Cytotoxicity (Cancer cell lines [5]) [µM] | Cytotoxicity (Cancer cell lines [6]) [µM]
1 | CC(=O)OC1C(=O)N(c2ccccc2)C1c1cc2c3ccccc3ccc2c2ccccc12 (stereo not given) | >20 | >20 | >20 | >20 | >20 | >20 | >20 | >20 | >20 |  |  | 
2 | CN1CCN(C(=O)CCC(=O)Nc2cc3c4ccccc4ccc3c3ccccc23)CC1 | 9.41 | 40 | 12.23 | 33.64 | 18.11 | 27.29 | 11.05 | 16.7 | 12.7 |  |  | 
3 | O=C1c2ccccc2C(=O)N1C1C(=O)N(c2cc3c4ccccc4ccc3c3ccccc23)[C@H]1c1ccccc1 (stereo not given in full) | >20 | >20 | >20 | >20 | >20 | >20 | >20 | >20 | >20 |  |  | 
4 | CC(=O)OC1C(=O)N(c2cccc3cc4ccccc4cc23)[C@@H]1c1ccccc1 (stereo not given in full) | >20 | >20 | >20 | >20 | >20 | >20 | >20 | >20 | >20 |  |  | 
5 | CC(=O)OC1C(=O)N(c2cc3c4ccccc4ccc3c3ccccc23)[C@H]1c1ccccc1 (stereo not given in full) | 3.64 | 9.81 | 11.98 | 10.84 | 4.17 | 16.32 | 6.88 | 5.66 | 4.33 |  |  | 
6 | O=C1C(Oc2ccccc2)[C@H](c2ccccc2)N1c1cc2c3ccccc3ccc2c2ccccc12 (stereo not given in full) | >20 | >20 | >20 | >20 | >20 | >20 | >20 | >20 | >20 |  |  | 
7 | CC(=O)OC1C(=O)N(c2ccc3ccc4cccc5ccc2c3c45)[C@H]1c1ccccc1 (stereo not given in full) | >20 | >20 | >20 | >20 | >20 | >20 | >20 | >20 | >20 |  |  | 
8 | CC(=O)OC1C(=O)N(c2cccc3ccccc23)[C@@H]1c1ccccc1 (stereo not given in full) | >20 | >20 | >20 | >20 | >20 | >20 | >20 | >20 | >20 |  |  | 
9 | CC(=O)OC1C(=O)N(c2cc3c4ccccc4ccc3c3ccccc23)[C@H]1c1ccccn1 (stereo not given in full) | 2.5 | 14.93 | 14.46 | 11 |  |  | 9 | 15.9 | 2.5 |  |  | 
10 | O=C1C(Oc2ccccc2)[C@H](c2ccccc2)N1c1cc2ccccc2c2ccccc12 (stereo not given in full) | >20 | >20 | >20 | >20 | >20 | >20 | >20 | >20 | >20 |  |  | 
11 | CC(=O)OC1C(=O)N(c2cc3ccccc3c3ccccc23)[C@H]1c1ccccc1 (stereo not given in full) | 5.21 | 10.09 | 12.49 | 10.48 | 18 | 9.3 | 18 | 10.49 | 4 |  |  | 
12 | CC(=O)OC1C(=O)N(c2cccc3cc4c(cc23)Cc2cc3ccccc3cc2-4)[C@H]1c1ccccc1 (stereo not given in full) | >20 | >20 | >20 | >20 | >20 | >20 | >20 | >20 | >20 |  |  | 
13 | CISPLATIN | 1.66 | 10.1 |  |  | 3.99 | 4.66 |  | 17 | 2.33 | 12.3 | 7.66 | 5.99
